According to ChEMBL document CHEMBL1124731, “Synthesis and biological activity of novel quaternary ammonium derivatives of alkylglycerols as potent inhibitors of protein kinase C” (J Med Chem, 1990):

Experiments:
[1] = molecular target: T1, Protein kinase C (PKC) (Homo sapiens) (UniProt O94806+P41743+P17252+P05129+Q05655+P05771+Q05513+Q02156+P24723+Q15139+Q04759); test: Retained protein kinase C activity in the presence of 1.25 uM compound; type: functional
Method in brief: (§1)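 Assay at pH 7.5, 25 mM Tris, 10 mM MgCl2, 0.1 mM CaCl2, 40 µg/mL histone, 10 µM ATP with [γ-32P]ATP, 20 µg/mL phosphatidylserine, 2.5 µM OAG. Compound added in ethanol before enzyme; 20 min at 30 °C; TCA-precipitated 32P-histone counted; 0.1% ethanol control; duplicates in three trials, fresh enzyme each.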

[2] = molecular target: T1, Protein kinase C (PKC) (Homo sapiens); test: Retained protein kinase C activity in the presence of 10 uM compound; type: functional; method in brief: as §1
[3] = molecular target: T1, Protein kinase C (PKC) (Homo sapiens); test: Retained protein kinase C activity in the presence 2.5 uM compound; type: functional; method in brief: as §1
[4] = molecular target: T1, Protein kinase C (PKC) (Homo sapiens); test: Retained protein kinase C activity in the presence of 20 uM compound; type: functional; method in brief: as §1
[5] = molecular target: T1, Protein kinase C (PKC) (Homo sapiens); test: Retained protein kinase C activity in the presence of 40 uM compound; type: functional; method in brief: as §1
[6] = molecular target: T1, Protein kinase C (PKC) (Homo sapiens); test: Retained protein kinase C activity in the presence of 5 uM compound; type: functional; method in brief: as §1
[7] = molecular target: T1, Protein kinase C (PKC) (Homo sapiens); test: Inhibition of Protein Kinase C purified from HL-60 cells; type: cell-free; method in brief: as §1

| Activity [1] | Activity [2] | Activity [3] | Activity [4] | Activity [5] | Activity [6] | ID50 [7] | Compound |
| --- | --- | --- | --- | --- | --- | --- | --- |
| 99% | 56% | 99% | 36% | 12% | 61% | 13 µM | CCCCCCCCCCCCCCCCCC1OCC(C[N+](C)(C)CCCO)O1 (stereo unspecified) |
| 94% | 56% | 90% | 43% | 19% | 70% | 17 µM | CCCCCCCCCCCCCCCCC[C@@H]1OC[C@@H](C[N+](C)(C)CCCO)O1 |
| 107% | 64% | 95% | 42% | 29% | 87% | 17 µM | CCCCCCCCCCCCCCCCOCC(C[N+](C)(C)CCO)OC (stereo unspecified) |
| 92% | 70% | 84% | 66% | 47% | 70% | 37 µM | CCCCCCCCCCCCCCCCSCC(C[N+](C)(C)CCO)OCC (stereo unspecified) |
| 112% | 74% | 88% | 54% | 29% | 81% | 25 µM | CCCCCCCCCCCCCCCCSCC(C[N+](C)(C)C)OC (stereo unspecified) |
| 75% | 39% | 56% | 27% | 23% | 49% | 5 µM | CCCCCCCCCCCCCCCCCCSCC(C[N+](C)(C)CCCO)OC (stereo unspecified) |
| 98% | 66% | 86% | 53% | 43% | 72% | 28 µM | CCCCCCCCCCCCCCCCOCC(COCCO)OC (stereo unspecified) |
| 99% | 89% | 99% | 87% | 90% | 83% | > 40 µM | COC(COc1cccc2ccccc12)C[N+](C)(C)CCO (stereo unspecified) |
| 99% | 60% | 93% | 40% | 29% | 73% | 12 µM | CCCCCCCCCCCCCCCCCCOCC(COP(=O)([O-])OCC[N+](C)(C)C)OC (stereo unspecified) |
| 97% | 60% | 90% | 54% | 42% | 73% | 27 µM | CCCCCCCCCCCCCCCCSCC(C[N+](C)(C)CCO)OC (stereo unspecified) |
| 88% | 88% | 84% | 96% | 87% | 87% | > 40 µM | CC1(C)OC[C@@H](C[N+](C)(C)CCO)O1 |
| 78% | 60% | 64% | 59% | 37% | 67% | 26 µM | CCCCCCCCCCCCCCCCSCC(C[N+](C)(C)CCCO)OCC (stereo unspecified) |
| 92% | 73% | 91% | 57% | 43% | 83% | 31 µM | CCCCCCCCCCCCCCCCOCC(COCC[N+](C)(C)C)OC (stereo unspecified) |
